ChEMBL document CHEMBL4673370, “Modifications at C(5) of 2-(2-Pyrrolidinyl)-Substituted 1,4-Benzodioxane Elicit Potent α4β2 Nicotinic Acetylcholine Receptor Partial Agonism with High Selectivity over the α3β4 Subtype” (J Med Chem, 2020)

Tests used:
[1] = molecular target: Neuronal acetylcholine receptor subunit alpha-7 (Rattus norvegicus, UniProt Q05941); experiment: Displacement of [125I]alpha-bungarotoxin from alpha7nAChR in rat hippocampus membranes preincubated for 5 mins followed by [125I]alpha-bungarotoxin addition and measured after overnight incubation by liquid scintillation beta counter analysis; type: cell membranes, Membrane
Sequence of Neuronal acetylcholine receptor subunit alpha-7 (Q05941 whole entry): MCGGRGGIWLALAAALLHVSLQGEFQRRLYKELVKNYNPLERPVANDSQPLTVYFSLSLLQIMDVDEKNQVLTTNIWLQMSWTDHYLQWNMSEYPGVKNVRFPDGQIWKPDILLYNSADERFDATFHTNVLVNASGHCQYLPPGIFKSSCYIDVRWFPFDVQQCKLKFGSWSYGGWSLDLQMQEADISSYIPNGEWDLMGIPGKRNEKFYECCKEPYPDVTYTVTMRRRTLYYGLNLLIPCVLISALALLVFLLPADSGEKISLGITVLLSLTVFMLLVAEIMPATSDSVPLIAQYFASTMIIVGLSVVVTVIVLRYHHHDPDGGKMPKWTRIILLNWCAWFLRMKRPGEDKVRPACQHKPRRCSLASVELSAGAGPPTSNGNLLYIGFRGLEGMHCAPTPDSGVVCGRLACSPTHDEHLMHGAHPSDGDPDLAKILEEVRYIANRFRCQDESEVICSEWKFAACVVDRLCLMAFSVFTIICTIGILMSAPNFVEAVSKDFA

[2] = molecular target: Neuronal acetylcholine receptor; alpha4/beta2 (Rattus norvegicus, UniProt P09483+P12390); experiment: Displacement of [3H]-Epibatidine from alpha4beta2 nAChR in rat cerebral cortex membrane preincubated for 5 mins followed by [3H]-Epibatidine addition and measured after overnight incubation by liquid scintillation beta counter analysis; type: cell membranes
Sequence of Neuronal acetylcholine receptor; alpha4/beta2 (Rattus norvegicus, UniProt P09483+P12390) (P09483 whole entry): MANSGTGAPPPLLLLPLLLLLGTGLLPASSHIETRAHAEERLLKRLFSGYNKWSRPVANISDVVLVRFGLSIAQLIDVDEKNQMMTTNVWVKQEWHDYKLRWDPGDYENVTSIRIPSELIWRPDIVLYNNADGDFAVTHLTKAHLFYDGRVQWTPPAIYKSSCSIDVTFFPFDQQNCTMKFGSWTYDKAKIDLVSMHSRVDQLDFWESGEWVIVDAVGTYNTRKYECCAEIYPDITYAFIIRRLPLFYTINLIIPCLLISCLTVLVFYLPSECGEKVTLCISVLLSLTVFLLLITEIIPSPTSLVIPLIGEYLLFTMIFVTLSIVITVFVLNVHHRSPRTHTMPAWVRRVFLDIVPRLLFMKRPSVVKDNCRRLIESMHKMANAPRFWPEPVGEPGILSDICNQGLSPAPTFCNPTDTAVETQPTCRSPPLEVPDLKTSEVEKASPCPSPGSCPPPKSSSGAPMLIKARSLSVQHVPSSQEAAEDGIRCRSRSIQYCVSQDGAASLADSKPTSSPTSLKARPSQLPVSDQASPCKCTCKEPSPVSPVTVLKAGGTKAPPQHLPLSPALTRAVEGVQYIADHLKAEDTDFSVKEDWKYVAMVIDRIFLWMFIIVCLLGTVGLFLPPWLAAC
Sequence of Neuronal acetylcholine receptor; alpha4/beta2 (Rattus norvegicus, UniProt P09483+P12390) (P12390 whole entry): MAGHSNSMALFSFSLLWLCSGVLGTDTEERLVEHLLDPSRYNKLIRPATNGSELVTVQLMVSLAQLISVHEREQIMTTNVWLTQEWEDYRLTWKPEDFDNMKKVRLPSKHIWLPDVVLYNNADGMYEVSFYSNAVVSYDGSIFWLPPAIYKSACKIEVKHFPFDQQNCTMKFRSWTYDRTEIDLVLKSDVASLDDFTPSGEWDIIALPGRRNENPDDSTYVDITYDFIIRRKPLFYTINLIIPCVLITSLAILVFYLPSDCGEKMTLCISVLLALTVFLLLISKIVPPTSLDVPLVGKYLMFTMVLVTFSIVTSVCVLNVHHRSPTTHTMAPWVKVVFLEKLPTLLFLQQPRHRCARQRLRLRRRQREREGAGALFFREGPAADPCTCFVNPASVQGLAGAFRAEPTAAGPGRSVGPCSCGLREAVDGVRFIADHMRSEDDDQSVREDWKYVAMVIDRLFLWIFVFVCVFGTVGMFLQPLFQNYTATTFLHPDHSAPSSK
Procedure, shortened: (§1)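 Membranes (rat cerebral cortex for α4β2; HEK cells stably transfected with human α3β4) were pre-exposed to rising compound concentrations for 5 min. Samples were filtered on PEI-soaked GFC filters and counted by β scintillation. Nonspecific binding was set with 100 nM epibatidine.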

[3] = molecular target: T1, Neuronal acetylcholine receptor; alpha3/beta4 (Homo sapiens, UniProt P30926+P32297); experiment: Displacement of [3H]-epibatidine from human alpha3beta4 transfected in HEK293 cell membranes preincubated for 5 mins followed by [3H]-epibatidine addition and measured after overnight incubation by liquid scintillation beta counter analysis; parameters: species or system Membrane
T1 sequence (P30926 whole entry): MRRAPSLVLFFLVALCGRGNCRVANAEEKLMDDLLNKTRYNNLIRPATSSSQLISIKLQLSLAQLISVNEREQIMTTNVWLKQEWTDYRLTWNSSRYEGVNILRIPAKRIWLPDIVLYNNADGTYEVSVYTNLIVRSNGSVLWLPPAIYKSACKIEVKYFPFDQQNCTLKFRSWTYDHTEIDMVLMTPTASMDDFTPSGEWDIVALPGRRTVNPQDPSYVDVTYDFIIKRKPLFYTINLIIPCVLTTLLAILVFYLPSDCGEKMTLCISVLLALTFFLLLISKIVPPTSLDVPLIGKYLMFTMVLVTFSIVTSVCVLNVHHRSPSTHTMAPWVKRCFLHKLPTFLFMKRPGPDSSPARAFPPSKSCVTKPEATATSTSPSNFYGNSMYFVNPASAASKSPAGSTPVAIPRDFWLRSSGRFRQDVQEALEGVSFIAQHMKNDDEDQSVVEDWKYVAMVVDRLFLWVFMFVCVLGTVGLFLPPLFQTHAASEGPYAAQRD
T1 sequence (P32297 whole entry): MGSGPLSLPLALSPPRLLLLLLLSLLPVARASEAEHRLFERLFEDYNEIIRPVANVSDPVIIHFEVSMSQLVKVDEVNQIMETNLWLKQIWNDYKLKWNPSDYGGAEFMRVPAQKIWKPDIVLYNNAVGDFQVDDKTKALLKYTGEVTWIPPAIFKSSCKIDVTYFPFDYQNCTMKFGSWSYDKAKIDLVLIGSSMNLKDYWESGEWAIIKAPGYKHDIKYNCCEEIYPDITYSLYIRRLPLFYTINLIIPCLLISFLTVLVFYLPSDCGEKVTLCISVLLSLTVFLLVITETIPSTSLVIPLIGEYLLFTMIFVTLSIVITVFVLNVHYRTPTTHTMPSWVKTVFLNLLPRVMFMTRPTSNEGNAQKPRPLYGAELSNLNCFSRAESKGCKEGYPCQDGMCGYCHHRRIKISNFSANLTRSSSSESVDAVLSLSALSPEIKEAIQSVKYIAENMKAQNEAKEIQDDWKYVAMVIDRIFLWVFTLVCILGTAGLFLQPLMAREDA
Procedure, shortened: as §1, with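 “min. They were then incubated overnight at 4 °C with [3H]epibatidine (0.1 nM for α4β2, 0.25 nM for α3β4).” for “min.”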

[4] = molecular target: T2, Neuronal acetylcholine receptor; alpha4/beta2 (Homo sapiens, UniProt P17787+P43681); experiment: Partial agonist activity at human alpha4beta2 transfected in rat GH4-C1 cells assessed as maximum response at holding potential of -70 mV by whole cell patch clamp electrophysiology method relative to ACh; type: cell-based
T2 sequence (P17787 whole entry, the tested form may be a part): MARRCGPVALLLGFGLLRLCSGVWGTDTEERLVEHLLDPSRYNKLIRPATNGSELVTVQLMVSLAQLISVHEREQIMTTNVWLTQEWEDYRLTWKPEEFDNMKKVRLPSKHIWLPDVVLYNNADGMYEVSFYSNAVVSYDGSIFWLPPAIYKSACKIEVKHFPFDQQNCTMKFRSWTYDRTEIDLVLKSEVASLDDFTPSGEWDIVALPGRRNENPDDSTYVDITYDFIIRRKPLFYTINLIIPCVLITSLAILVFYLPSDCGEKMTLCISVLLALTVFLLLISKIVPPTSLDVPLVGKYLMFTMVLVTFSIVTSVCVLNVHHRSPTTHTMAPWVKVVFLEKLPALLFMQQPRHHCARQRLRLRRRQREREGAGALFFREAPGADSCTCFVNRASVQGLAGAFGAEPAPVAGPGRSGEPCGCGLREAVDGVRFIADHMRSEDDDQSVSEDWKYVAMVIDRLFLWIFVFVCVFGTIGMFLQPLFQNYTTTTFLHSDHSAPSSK
T2 sequence (P43681 whole entry, the tested form may be a part): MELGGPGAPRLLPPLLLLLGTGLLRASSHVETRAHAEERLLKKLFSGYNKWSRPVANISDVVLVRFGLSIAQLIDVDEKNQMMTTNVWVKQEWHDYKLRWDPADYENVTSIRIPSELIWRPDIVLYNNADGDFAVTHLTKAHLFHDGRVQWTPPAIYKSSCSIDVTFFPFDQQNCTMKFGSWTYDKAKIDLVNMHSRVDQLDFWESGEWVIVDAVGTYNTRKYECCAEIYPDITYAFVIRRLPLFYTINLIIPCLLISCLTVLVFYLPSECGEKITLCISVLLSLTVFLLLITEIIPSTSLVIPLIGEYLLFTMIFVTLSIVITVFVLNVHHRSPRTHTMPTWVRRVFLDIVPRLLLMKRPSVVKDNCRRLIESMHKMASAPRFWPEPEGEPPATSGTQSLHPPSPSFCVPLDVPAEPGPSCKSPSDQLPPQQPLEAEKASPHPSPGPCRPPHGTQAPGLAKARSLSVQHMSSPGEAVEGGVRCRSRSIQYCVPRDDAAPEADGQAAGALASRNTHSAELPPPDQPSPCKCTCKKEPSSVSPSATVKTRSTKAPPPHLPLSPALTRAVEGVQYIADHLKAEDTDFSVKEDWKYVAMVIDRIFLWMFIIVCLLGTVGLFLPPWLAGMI
Procedure, shortened: (§2)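 GH4C1 cells were transiently transfected by magnetofection with 0.5 μg of each human subunit cDNA (wild-type or S108A α4β2; α3β4). Whole-cell currents were recorded in HEPES-buffered saline at pH 7.3, with CsCl/BAPTA pipettes and fast perfusion of agonist. Concentrations were applied sequentially, and peak currents were normalized to 100 μM ACh on the same cell. EC50, Imax and Hill coefficient came from a Hill-equation fit.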

[5] = molecular target: T2, Neuronal acetylcholine receptor; alpha4/beta2; experiment: Partial agonist activity at human alpha4beta2 transfected in rat GH4-C1 cells at holding potential of -70 mV by whole cell patch clamp electrophysiology method; type: cell-based; procedure, shortened: as §2
[6] = molecular target: T1, Neuronal acetylcholine receptor; alpha3/beta4; experiment: Partial agonist activity at human alpha3beta4 transfected in rat GH4-C1 cells assessed as maximum response at holding potential of -70 mV by whole cell patch clamp electrophysiology method relative to ACh; type: cell-based; procedure, shortened: as §2
[7] = Selectivity index, ratio of Ki for displacement of [3H]-Epibatidine from wild type human alpha4beta2 nAChR transfected in Hela cell membrane to Ki for displacement of [3H]-Epibatidine from human alpha4beta2 nAChR S108A mutant transfected in Hela cell membrane; type: cell membranes
Procedure, shortened: (§3)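 HeLa cells were transiently transfected (JetPEI) with 7.5 μg each of α4 and β2 (wild-type or mutant) cDNA and harvested after 24 h. Membranes were pre-exposed to compounds for 5 min, then incubated overnight at 4 °C with 0.1 nM [3H]epibatidine, filtered and counted by β scintillation. Ki came from the Cheng–Prusoff equation, three independent experiments in duplicate.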

[8] = molecular target: T1, Neuronal acetylcholine receptor; alpha3/beta4; experiment: Partial agonist activity at human alpha3beta4 transfected in rat GH4-C1 cells at holding potential of -70 mV by whole cell patch clamp electrophysiology method; type: cell-based; procedure, shortened: as §2
[9] = molecular target: T2, Neuronal acetylcholine receptor; alpha4/beta2; experiment: Displacement of [3H]-epibatidine from wild type human alpha4beta2 nAChR transfected in human Hela cell membranes preincubated for 5 mins followed by [3H]-epibatidine addition and measured after overnight incubation by liquid scintillation beta counter analysis; procedure, shortened: as §3
[10] = Displacement of [3H]-epibatidine from human alpha4beta2 nAChR S108A mutant transfected in human Hela cell membranes preincubated for 5 mins followed by [3H]-Epibatidine addition and measured after overnight incubation by liquid scintillation beta counter analysis; procedure, shortened: as §3
[11] = Agonist activity at human alpha4beta2 S108A mutant transfected in rat GH4-C1 cells at holding potential of -70 mV by whole cell patch clamp electrophysiology method; type: cell-based; procedure, shortened: as §2
GH4-C1 = experiment: Agonist activity at human alpha4beta2 S108A mutant transfected in rat GH4-C1 cells assessed as maximum response at holding potential of -70 mV by whole cell patch clamp electrophysiology method relative to ACh; type: cell-based; procedure, shortened: as §2
[12] = molecular target: T2, Neuronal acetylcholine receptor; alpha4/beta2; experiment: Agonist activity at wild type human alpha4beta2 transfected in rat GH4-C1 cells at holding potential of -70 mV by whole cell patch clamp electrophysiology method; type: cell-based; procedure, shortened: as §2
[13] = molecular target: T1, Neuronal acetylcholine receptor; alpha3/beta4; experiment: Antagonist activity at human alpha3beta4 transfected in rat GH4-C1 cells assessed as inhibition of ACh-induced response at holding potential of -70 mV by whole cell patch clamp electrophysiology method; type: cell-based
[14] = molecular target: T2, Neuronal acetylcholine receptor; alpha4/beta2; experiment: Partial agonist activity at wild type human alpha4beta2 transfected in rat GH4-C1 cells assessed as maximum response at holding potential of -70 mV by whole cell patch clamp electrophysiology method relative to ACh; type: cell-based; procedure, shortened: as §2

SMILES | Ki [1] [µM] | Ki [2] [µM] | Ki [3] [µM] | other results
CN1CCC[C@H]1[C@H]1COc2ccc([N+](=O)[O-])cc2O1 | 42.2 | 33 | 2.1 | 
CN1CCC[C@H]1[C@@H]1COc2cc(-c3ccccc3)ccc2O1 | 8.1 | 59 | 5.4 | 
CN(C)c1ccc2c(c1)O[C@@H]([C@@H]1CCCN1C)CO2 | > 10 | 49 | 25 | 
CN1CCC[C@H]1[C@H]1COc2c(cccc2-c2ccccc2)O1 | 50 | 7.3 | 5.3 | 
CN1CCC[C@H]1[C@@H]1COc2cc(O)ccc2O1 | 26.8 | 50 | 1.9 | 
CN1CCC[C@H]1[C@H]1COc2c(O)cccc2O1 |  | 1.7 | > 100 | 
CN1CCC[C@H]1[C@H]1COc2cc(-c3ccccc3)ccc2O1 | 2.1 | 92 | 5.8 | 
CN1CCC[C@H]1[C@H]1COc2c(cccc2[N+](=O)[O-])O1 |  | 0.335 | 6.7 | 
CN1CCC[C@H]1[C@H]1COc2cc([N+](=O)[O-])ccc2O1 | 13.5 | > 100 | 4.8 | 
CN1CCC[C@H]1[C@@H]1COc2cc([N+](=O)[O-])ccc2O1 | 31.5 | 46 | 15 | 
CN1CCC[C@H]1[C@@H]1COc2ccc(N)cc2O1 | 2.6 | 0.022 | 0.019 | Imax [4]: 36%; EC50 [5]: 14 µM; Imax [6]: 24%; Ratio Ki [7]: 7.7; EC50 [8]: 19 µM; Ki [9]: 0.046 µM; Ki [10]: 0.006 µM
CN(C)c1ccc2c(c1)O[C@H]([C@@H]1CCCN1C)CO2 |  | 147 | 2.2 | 
CN1CCC[C@H]1[C@@H]1COc2ccccc2O1 |  |  |  | Ratio Ki [7]: 1.29; Ki [9]: 1.17 µM; Ki [10]: 0.912 µM
CN1CCC[C@H]1[C@@H]1COc2ccc(O)cc2O1 |  |  |  | Ratio Ki [7]: 5.6; EC50 [11]: 3.8 µM; Imax (GH4-C1): 29%; EC50 [12]: 3.8 µM; Ki [9]: 0.0067 µM; Ki [10]: 0.0012 µM
CN1CCC[C@H]1[C@@H]1COc2c(O)cccc2O1 |  | 0.55 | 3.9 | 
CN1CCC[C@H]1[C@@H]1COc2c(N)cccc2O1 | 109 | 7.1 | 3.9 | 
CN1CCC[C@H]1[C@H]1COc2cc(O)ccc2O1 | 10.5 | 71 | 6 | 
CN1CCC[C@H]1[C@H]1COc2c(N)cccc2O1 | 44.5 | 0.131 | 13 | IC50 [13]: 54.6 µM; Imax [4]: 21.8%; EC50 [5]: 0.005 µM; Imax [6]: 38.2%; Ratio Ki [7]: 2.4; EC50 [8]: 8.7 µM; EC50 [11]: 2.4 µM; Imax (GH4-C1): 31%; EC50 [12]: 2.4 µM; Ki [9]: 0.373 µM; Imax [14]: 31%; Ki [10]: 0.156 µM
CN1CCC[C@H]1[C@@H]1COc2c(cccc2-c2ccccc2)O1 | 45.5 | 0.64 | 2.7 | 
CN1CCC[C@H]1[C@H]1COc2cc(N)ccc2O1 | > 10 | 74 | 8.6 | 
CN1CCC[C@H]1[C@H]1COc2ccc(O)cc2O1 |  |  | 0.7 | 
CN1CCC[C@H]1[C@H]1COc2ccc(N)cc2O1 | 19.1 | 0.14 | 0.18 | 
CC(=O)Nc1ccc2c(c1)O[C@@H]([C@@H]1CCCN1C)CO2 |  | 46 | 8.7 | 
CC(=O)Nc1ccc2c(c1)O[C@H]([C@@H]1CCCN1C)CO2 | > 10 | 6.5 | 1.9 | 
CN1CCC[C@H]1[C@@H]1COc2cc(N)ccc2O1 |  | 86 | 3.5 | 
CN1CCC[C@H]1[C@@H]1COc2c(cccc2[N+](=O)[O-])O1 |  | 12.2 | 1.1 | 
CN1CCC[C@H]1[C@@H]1COc2ccc([N+](=O)[O-])cc2O1 | 10.4 | 14 | 4.5 | 
CN1CCC[C@H]1[C@@H]1COc2ncccc2O1 | 89 | 0.41 |  | Imax [4]: 24.2%; Ratio Ki [7]: 0.43; EC50 [11]: 2.6 µM; Imax (GH4-C1): 26%; EC50 [12]: 2.6 µM; Ki [9]: 0.114 µM; Imax [14]: 26%; Ki [10]: 0.265 µM
